From ChEMBL document CHEMBL1240350, “In vitro activity of CEM-101 against Streptococcus pneumoniae and Streptococcus pyogenes with defined macrolide resistance mechanisms” (Antimicrob Agents Chemother, 2010)
Converted amounts (≈) assume the structure as drawn.

Columns and labels:
[1] = test system: Streptococcus pneumoniae; test: Antibacterial activity against macrolide-susceptible Streptococcus pneumoniae 7127 harboring S20N mutation in L4 ribosomal protein and A105V mutation in L22 ribosomal protein after 15 passages and 10 compound-free subculturing by retest method; format: functional
[2] = test system: Streptococcus pneumoniae; test: Antibacterial activity against macrolide-susceptible Streptococcus pneumoniae 1077 after 29 passages and 10 compound-free subculturing by retest method; format: functional
[3] = test system: Streptococcus pyogenes; test: Antibacterial activity against macrolide-susceptible Streptococcus pyogenes 2132 after 28 passages and 10 compound-free subculturing by retest method
[4] = test system: Streptococcus pneumoniae; test: Antibacterial activity against Streptococcus pneumoniae harboring erm(B) gene after overnight incubation by agar dilution method; format: functional
Outline: (§1)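 Clinical isolates collected 1998–2008, with macrolide-resistance genes confirmed by PCR. MICs by agar dilution on Mueller-Hinton agar with 5% sheep blood. Inoculum 10^4 CFU/spot, incubated overnight at 35°C in ambient air. S. pneumoniae ATCC 49619 was the quality-control strain in every run.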

[5] = test system: Streptococcus pneumoniae; test: Antibacterial activity against macrolide-resistant Streptococcus pneumoniae 1635 harboring erm(A) gene after 49 passages and 10 compound-free subculturing by retest method; format: functional
Outline: (§2)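 Multistep selection by daily serial passage in subinhibitory drug concentrations. Medium was cation-adjusted Mueller-Hinton broth plus 5% lysed horse blood. Each day the next inoculum came from the tube 1–2 dilutions below the MIC whose turbidity matched the growth control, for up to 50 days. Clone MICs by CLSI macrodilution; identity to the parent confirmed by SmaI PFGE.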

[6] = test system: Streptococcus pneumoniae; test: Antibacterial activity against macrolide-susceptible Streptococcus pneumoniae 1077 after 49 passages and 10 compound-free subculturing by retest method; format: functional
[7] = test system: Streptococcus pneumoniae; test: Antibacterial activity against macrolide-resistant Streptococcus pneumoniae 2686 harboring mutation in L4 ribosomal protein after 22 passages and 10 compound-free subculturing by retest method; format: functional
[8] = test system: Streptococcus pyogenes; test: Antibacterial activity against macrolide-resistant Streptococcus pyogenes 237 harboring mutation in L4 ribosomal protein after 43 passages and 10 compound-free subculturing by retest method
[9] = test system: Streptococcus pyogenes; test: Antibacterial activity against macrolide-resistant Streptococcus pyogenes 237 harboring mutation in L4 ribosomal protein after 20 passages and 10 compound-free subculturing by retest method
[10] = test system: Streptococcus pyogenes; test: Antibacterial activity against macrolide-resistant Streptococcus pyogenes 2094 harboring erm(A) gene after 5 passages and 10 compound-free subculturing by retest method
[11] = test system: Streptococcus pneumoniae; test: Antibacterial activity against Streptococcus pneumoniae harboring mutation in 23S rRNA after overnight incubation by agar dilution method; format: functional; outline: as §1
[12] = test system: Streptococcus pyogenes; test: Antibacterial activity against macrolide-resistant Streptococcus pyogenes 2368 harboring erm(B) gene after overnight incubation by agar dilution method
[13] = test system: Streptococcus pyogenes; test: Antibacterial activity against macrolide-resistant Streptococcus pyogenes 2011 harboring mef(A) gene after 50 passages following overnight incubation by agar dilution method
[14] = test system: Streptococcus pneumoniae; test: Antibacterial activity against macrolide-resistant Streptococcus pneumoniae 1076 harboring erm(B) and mef(A) gene after 14 passages and 10 compound-free subculturing by retest method; format: functional; outline: as §2
[15] = test system: Streptococcus pneumoniae; test: Antibacterial activity against macrolide-resistant Streptococcus pneumoniae 2686 harboring mutation in L4 ribosomal protein after 25 passages and 10 compound-free subculturing by retest method; format: functional
[16] = test system: Streptococcus pneumoniae; test: Antibacterial activity against penicillin-susceptible Streptococcus pneumoniae after overnight incubation by agar dilution method; format: functional
Outline: (§3)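 Agar dilution on Mueller-Hinton agar supplemented with 5% sheep blood. Inoculum 10^4 CFU/spot, incubated overnight at 35°C in ambient air. Test strains were clinical pneumococcal isolates. S. pneumoniae ATCC 49619 was included as the quality control strain in each run. MIC range, MIC50 and MIC90 were reported for each susceptibility category.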

[17] = test system: Streptococcus pneumoniae; test: Antibacterial activity against macrolide-resistant Streptococcus pneumoniae 1635 harboring erm(A) gene after overnight incubation by agar dilution method; format: functional
[18] = test system: Streptococcus pyogenes; test: Antibacterial activity against macrolide-susceptible Streptococcus pyogenes 2132 after 50 passages following overnight incubation by agar dilution method
[19] = test system: Streptococcus pyogenes; test: Antibacterial activity against macrolide-susceptible Streptococcus pyogenes 2132 after overnight incubation by agar dilution method
[20] = test system: Streptococcus pneumoniae; test: Antibacterial activity against macrolide-resistant Streptococcus pneumoniae 1076 harboring erm(B) and mef(A) gene after overnight incubation by agar dilution method; format: functional
[21] = test system: Streptococcus pyogenes; test: Antibacterial activity against macrolide-resistant Streptococcus pyogenes 2094 harboring erm(A) gene after overnight incubation by agar dilution method
[22] = test system: Streptococcus pneumoniae; test: Antibacterial activity against macrolide-susceptible Streptococcus pneumoniae 7127 harboring S20N mutation in L4 ribosomal protein and A105V mutation in L22 ribosomal protein after 38 passages and 10 compound-free subculturing by retest method; format: functional
[23] = test system: Streptococcus pneumoniae; test: Antibacterial activity against macrolide-susceptible Streptococcus pneumoniae 7127 harboring S20N mutation in L4 ribosomal protein and A105V mutation in L22 ribosomal protein after 16 passages and 10 compound-free subculturing by retest method; format: functional
[24] = test system: Streptococcus pneumoniae; test: Antibacterial activity against macrolide-resistant Streptococcus pneumoniae 3665 harboring mef(A) gene after overnight incubation by agar dilution method; format: functional
[25] = test system: Streptococcus pneumoniae; test: Antibacterial activity against macrolide-susceptible Streptococcus pneumoniae 1077 after 15 passages and 10 compound-free subculturing by retest method; format: functional
[26] = test system: Streptococcus pneumoniae; test: Antibacterial activity against macrolide-resistant Streptococcus pneumoniae 24 harboring erm(B) gene after overnight incubation by agar dilution method; format: functional
[27] = test system: Streptococcus pneumoniae; test: Antibacterial activity against macrolide-susceptible Streptococcus pneumoniae 1077 after overnight incubation by agar dilution method; format: functional
[28] = test system: Streptococcus pneumoniae; test: Antibacterial activity against quinolone-susceptible Streptococcus pneumoniae after overnight incubation by agar dilution method; format: functional; outline: as §3
[29] = test system: Streptococcus pneumoniae; test: Antibacterial activity against Streptococcus pneumoniae harboring erm(B) and mef(A) gene after overnight incubation by agar dilution method; format: functional; outline: as §1
[30] = test system: Streptococcus pyogenes; test: Antibacterial activity against Streptococcus pyogenes harboring erm(A) gene after overnight incubation by agar dilution method; format: functional; outline: as §1
[31] = test system: Streptococcus pneumoniae; test: Antibacterial activity against macrolide-resistant Streptococcus pneumoniae 3665 harboring mef(A) gene after 26 passages and 10 compound-free subculturing by retest method; format: functional
[32] = test system: Streptococcus pneumoniae; test: Antibacterial activity against macrolide-resistant Streptococcus pneumoniae 1076 harboring erm(B) and mef(A) gene after 18 passages and 10 compound-free subculturing by retest method; format: functional; outline: as §2
[33] = test system: Streptococcus pyogenes; test: Antibacterial activity against macrolide-resistant Streptococcus pyogenes harboring mef(A) gene after overnight incubation by agar dilution method; format: functional
Outline: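 Agar dilution MICs on Mueller-Hinton agar with 5% sheep blood. Inoculum 10^4 CFU/spot, incubated overnight at 35°C in ambient air. Clinical S. pneumoniae or group A streptococcal isolates; resistance genotypes (erm(B), erm(A), mef(A)/mef(E)) were assigned by PCR. S. pneumoniae ATCC 49619 served as QC strain in each run. Range, MIC50 and MIC90 reported per phenotype group.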

SMILES | MIC [1] | MIC [2] | MIC [3] | MIC [5] | MIC [6] | MIC [7] | MIC [8] | MIC [9] | MIC [10] | MIC [11] | MIC [12] | MIC [14] | MIC [15] | MIC50 [16] | MIC90 [16] | MIC [17] | MIC [19] | MIC [20] | MIC [21] | MIC [22] | further results
CC[C@H]1OC(=O)[C@@](C)(F)C(=O)[C@H](C)[C@@H](O[C@@H]2O[C@H](C)C[C@H](N(C)C)[C@H]2O)[C@](C)(OC)C[C@@H](C)C(=O)[C@H](C)[C@H]2N(CCCCn3cc(-c4cccc(N)c4)nn3)C(=O)O[C@]12C [SOLITHROMYCIN] | 0.008 µg/mL (≈ 0.00947 µM) | 0.03 µg/mL (≈ 0.0355 µM) | 0.016 µg/mL (≈ 0.0189 µM) | 0.008 µg/mL (≈ 0.00947 µM) | 0.06 µg/mL (≈ 0.071 µM) | 1 µg/mL (≈ 1.18 µM) | 0.03 µg/mL (≈ 0.0355 µM) | 0.5 µg/mL (≈ 0.592 µM) | 0.016 µg/mL (≈ 0.0189 µM) | 0.002 µg/mL (≈ 0.00237 µM) | 1 µg/mL (≈ 1.18 µM) | 2 µg/mL (≈ 2.37 µM) | 0.016 µg/mL (≈ 0.0189 µM) | 0.03 µg/mL (≈ 0.0355 µM) | 0.125 µg/mL (≈ 0.148 µM) | 0.008 µg/mL (≈ 0.00947 µM) | 0.008 µg/mL (≈ 0.00947 µM) | 1 µg/mL (≈ 1.18 µM) | 0.03 µg/mL (≈ 0.0355 µM) | 0.008 µg/mL (≈ 0.00947 µM) | MIC50 [4]: 0.03 µg/mL (≈ 0.0355 µM); MIC90 [4]: 0.5 µg/mL (≈ 0.592 µM); MIC [13]: 0.125 µg/mL (≈ 0.148 µM); MIC [18]: 0.016 µg/mL (≈ 0.0189 µM); MIC [23]: 0.06 µg/mL (≈ 0.071 µM); MIC [24]: 0.03 µg/mL (≈ 0.0355 µM); MIC [25]: 0.06 µg/mL (≈ 0.071 µM); MIC [26]: 0.004 µg/mL (≈ 0.00473 µM); MIC [27]: 0.008 µg/mL (≈ 0.00947 µM); MIC50 [28]: 0.03 µg/mL (≈ 0.0355 µM); MIC90 [28]: 0.25 µg/mL (≈ 0.296 µM); MIC50 [29]: 0.125 µg/mL (≈ 0.148 µM); MIC90 [29]: 0.25 µg/mL (≈ 0.296 µM); MIC50 [30]: 0.03 µg/mL (≈ 0.0355 µM); MIC90 [30]: 0.125 µg/mL (≈ 0.148 µM); MIC [31]: 0.06 µg/mL (≈ 0.071 µM); MIC [32]: 32 µg/mL (≈ 37.9 µM)
CC[C@H]1OC(=O)[C@H](C)[C@@H](O[C@H]2C[C@@](C)(OC)[C@@H](O)[C@H](C)O2)[C@H](C)[C@@H](O[C@@H]2O[C@H](C)C[C@H](N(C)C)[C@H]2O)[C@](C)(O)C[C@@H](C)CN(C)[C@H](C)[C@@H](O)[C@]1(C)O [AZITHROMYCIN] | > 64 µg/mL | > 64 µg/mL | 1 µg/mL (≈ 1.34 µM) | > 64 µg/mL | > 64 µg/mL | > 64 µg/mL | 8 µg/mL (≈ 10.7 µM) | 4 µg/mL (≈ 5.34 µM) | > 64 µg/mL | 32 µg/mL (≈ 42.7 µM) | > 64 µg/mL | > 64 µg/mL | > 64 µg/mL | 4 µg/mL (≈ 5.34 µM) | > 64 µg/mL | 2 µg/mL (≈ 2.67 µM) | 0.06 µg/mL (≈ 0.0801 µM) | > 64 µg/mL | 4 µg/mL (≈ 5.34 µM) | 0.06 µg/mL (≈ 0.0801 µM) | MIC [23]: 0.06 µg/mL (≈ 0.0801 µM); MIC [24]: 8 µg/mL (≈ 10.7 µM); MIC [25]: > 64 µg/mL; MIC [26]: > 64 µg/mL; MIC [27]: 0.03 µg/mL (≈ 0.0401 µM); MIC50 [28]: > 64 µg/mL; MIC90 [28]: > 64 µg/mL; MIC50 [30]: 16 µg/mL (≈ 21.4 µM); MIC90 [30]: > 64 µg/mL; MIC [31]: 8 µg/mL (≈ 10.7 µM); MIC50 [33]: 8 µg/mL (≈ 10.7 µM); MIC90 [33]: 8 µg/mL (≈ 10.7 µM); MIC [32]: > 64 µg/mL
